Test results reported in ChEMBL document CHEMBL6177914, “Human microbiome derived synthetic antimicrobial peptides with activity against Gram-negative, Gram-positive, and antibiotic resistant bacteria” (RSC Med Chem, 2025).
≈ marks a conversion by molar mass, not a printed value. Calls of active or inactive are those of the source. The calls are words filed in the database; no cut-off is given here.

Tests used:
Enterococcus faecium [1] = experiment: Antibacterial activity against vancomycin resistant Enterococcus faecium BAA 2317 assessed as inhibition of bacterial growth incubated for 24 hrs by absorbance based microplate reader analysis; assay type: functional; conditions: read-out: MIC100
Procedure, shortened: (§1)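 Broth microdilution. A single colony was grown 24 h in its recommended broth, then diluted 1:10 000 in the same medium. Peptide serial dilutions were added from DMSO stock at 4 µL per 196 µL inoculated medium. Plates were incubated aerobically or anaerobically as each pathogen requires, at 37 °C for 24 h, and OD600 was read. MIC was the lowest concentration giving 100% growth inhibition. Duplicate wells; assay repeated five times independently.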

Staphylococcus aureus [2] = experiment: Antibacterial activity against Staphylococcus aureus ATCC 25923 assessed as reduction in colony forming units at MIC concentration measured after 2 hrs by time-kill kinetic analysis; assay type: functional
Procedure, shortened: (§2)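 Samples (5 µL) taken at 0, 1, 2, 4, 6, 12, 18 and 24 h, tenfold diluted in 0.85% NaCl, and plated on TSA overnight at 37 °C for CFU counts. Two independent duplicates.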

Staphylococcus aureus [3] = experiment: Antibacterial activity against Staphylococcus aureus ATCC 25923 assessed as inhibition of bacterial growth incubated for 24 hrs by absorbance based microplate reader analysis; assay type: functional; conditions: read-out: MIC100
Procedure, shortened: as §1, with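 “read.” for “read. MIC was the lowest concentration giving 100% growth inhibition.”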

Staphylococcus aureus [4] = experiment: Antibacterial activity against methicillin resistant Staphylococcus aureus BAA 2313 assessed as inhibition of bacterial growth incubated for 24 hrs by absorbance based microplate reader analysis; assay type: functional; conditions: read-out: MIC100
Procedure, shortened: as §1, with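 “read.” for “read. MIC was the lowest concentration giving 100% growth inhibition.”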

Staphylococcus aureus [5] = experiment: Antibacterial activity against Staphylococcus aureus ATCC 25923 assessed as reduction in surviving bacteria at MIC concentration measured after 12 hrs by time-kill kinetic analysis; assay type: functional; procedure, shortened: as §2
Staphylococcus aureus [6] = experiment: Antibacterial activity against Staphylococcus aureus ATCC 25923 assessed as reduction in bacterial growth at MIC concentration measured after 24 hrs by time-kill kinetic analysis; assay type: functional, organism-based; procedure, shortened: as §2
Staphylococcus aureus [7] = experiment: Bactericidal activity against methicillin resistant Staphylococcus aureus BAA 2313 assessed as inhibition of bacterial growth at MIC concentration incubated for 48 hrs by broth microdilution assay; assay type: functional, organism-based
Procedure, shortened: (§3)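 Plates were incubated 48 h at 37 °C and examined for colonies. A fidaxomicin-treated culture at 1 µM served as the control.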

Salmonella enterica [8] = experiment: Antibacterial activity against Salmonella enterica ATCC 13314 assessed as inhibition of bacterial growth incubated for 24 hrs by absorbance based microplate reader analysis; assay type: functional
Procedure, shortened: (§4)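 Broth microdilution. An overnight single-colony culture in recommended broth was diluted 1:10 000, and peptide serial dilutions in DMSO were added (4 µL into 196 µL). Plates incubated 24 h at 37 °C, aerobic or anaerobic as required, then OD600 read. Inhibition was calculated against pathogen-only and blank wells.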

Listeria monocytogenes [9] = experiment: Bactericidal activity against Listeria monocytogenes ATCC 15313 assessed as inhibition of bacterial growth at MIC concentration incubated for 48 hrs by broth microdilution assay; assay type: functional, organism-based
Procedure, shortened: (§5)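 From broth-microdilution wells showing no growth, 10 µL was spotted onto agar and incubated 48 h at 37 °C. Plates were inspected for colonies. Fidaxomicin at 1 µM served as control.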

Caco-2 = experiment: Anti-inflammatory activity in human Caco-2 cells infected with Clostridium difficile ATCC 43602 assessed as reduction in IL-1beta level at MIC concentration by ELISA relative to control; assay type: functional; set-up: scale not given: the % may be the effect or the level left
Procedure, shortened: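 Caco-2 cells grown in DMEM + 10% FBS, 37 °C, 5% CO2, to 90% confluence, then seeded 30 000 cells/well and held 24 h. C. difficile was grown overnight anaerobically in meat broth, washed in PBS, and 1 µL of 0.5 OD600 culture added per 300 µL medium. […] Cytokine in supernatant measured by ELISA; three independent replicates.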

Escherichia coli [10] = experiment: Antibacterial activity against Escherichia coli ATCC 33694 assessed as inhibition of bacterial growth incubated for 24 hrs by absorbance based microplate reader analysis; assay type: functional; conditions: read-out: MIC100; procedure, shortened: as §4
Enterococcus faecium [11] = experiment: Bactericidal activity against vancomycin resistant Enterococcus faecium BAA 2317 assessed as inhibition of bacterial growth at MIC concentration incubated for 48 hrs by broth microdilution assay; assay type: functional, organism-based; procedure, shortened: as §3
Pseudomonas aeruginosa [12] = experiment: Antibacterial activity against Pseudomonas aeruginosa BAA 1744 assessed as inhibition of bacterial growth incubated for 24 hrs by absorbance based microplate reader analysis; assay type: functional; procedure, shortened: as §4
Listeria monocytogenes [13] = experiment: Antibacterial activity against Listeria monocytogenes ATCC 15313 assessed as inhibition of bacterial growth incubated for 24 hrs by absorbance based microplate reader analysis; assay type: functional; conditions: read-out: MIC100
Procedure, shortened: as §1, with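 “read.” for “read. MIC was the lowest concentration giving 100% growth inhibition.”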

Escherichia coli [14] = experiment: Bactericidal activity against Escherichia coli ATCC 33694 assessed as inhibition of bacterial growth at MIC concentration incubated for 48 hrs by broth microdilution assay; assay type: functional, organism-based; procedure, shortened: as §5
Pseudomonas aeruginosa [15] = experiment: Bactericidal activity against Pseudomonas aeruginosa BAA 1744 assessed as inhibition of bacterial growth at MIC concentration incubated for 48 hrs by broth microdilution assay; assay type: functional, organism-based; procedure, shortened: as §5
Staphylococcus aureus [16] = experiment: Bactericidal activity against Staphylococcus aureus ATCC 25923 assessed as inhibition of bacterial growth at MIC concentration incubated for 48 hrs by broth microdilution assay; assay type: functional, organism-based; procedure, shortened: as §5
Salmonella enterica [17] = experiment: Bactericidal activity against Salmonella enterica ATCC 13314 assessed as inhibition of bacterial growth at MIC concentration incubated for 48 hrs by broth microdilution assay; assay type: functional, organism-based; procedure, shortened: as §5
Clostridioides difficile = experiment: Bactericidal activity against Clostridium difficile ATCC 43602 assessed as inhibition of bacterial growth at MIC concentration incubated for 48 hrs by broth microdilution assay; assay type: functional, organism-based; procedure, shortened: as §5

Row | Structure (SMILES) | MIC (Enterococcus faecium [1]) [µM] | Activity (Staphylococcus aureus [2]) [log10CFU/ml] | MIC (Staphylococcus aureus [3]) [µM] | MIC (Staphylococcus aureus [4]) [µM] | Activity (Staphylococcus aureus [5]) [log10CFU/ml] | Activity (Staphylococcus aureus [6]) | Activity (Staphylococcus aureus [7]) | Activity (Salmonella enterica [8]) | Activity (Listeria monocytogenes [9]) | Activity (Caco-2) [%] | MIC (Escherichia coli [10]) [µM] | Activity (Enterococcus faecium [11]) | Activity (Pseudomonas aeruginosa [12]) | MIC (Listeria monocytogenes [13]) [µM] | Activity (Escherichia coli [14]) | Activity (Pseudomonas aeruginosa [15]) | Activity (Staphylococcus aureus [16]) | Activity (Salmonella enterica [17]) | Activity (Clostridioides difficile)
1 | CC1(C)S[C@@H]2[C@H](NC(=O)[C@H](N)c3ccc(O)cc3)C(=O)N2[C@H]1C(=O)O [AMOXICILLIN] | 35 (≈ 12.8 µg/mL) | 4 | 5 (≈ 1.83 µg/mL) | 35 (≈ 12.8 µg/mL) | 5 | Active |  |  |  |  |  |  |  |  |  |  |  |  | 
2 | CC[C@H](C)[C@H](NC(=O)CNC(=O)CNC(=O)[C@H](CO)NC(=O)[C@@H](NC(=O)[C@H](CCCCN)NC(=O)[C@H](CO)NC(=O)[C@H](CC(C)C)NC(=O)[C@H](CCC(=O)O)NC(=O)[C@@H](NC(=O)[C@H](CCC(=O)O)NC(=O)[C@H](CC(N)=O)NC(=O)[C@H](CC(C)C)NC(=O)[C@H](CCCCN)NC(=O)[C@H](CC(N)=O)NC(=O)[C@@H](N)CCSC)C(C)C)[C@@H](C)CC)C(=O)NCC(=O)N1CCC[C@H]1C(=O)N[C@@H](CC(C)C)C(=O)N[C@H](C(=O)N[C@H](C(=O)N1CCC[C@H]1C(=O)N[C@H](C(=O)N[C@@H](C)C(=O)N[C@@H](C)C(=O)N[C@H](C(=O)N[C@@H](CC(C)C)C(=O)NCC(=O)N[C@@H](Cc1ccccc1)C(=O)N[C@@H](CC(C)C)C(=O)N[C@@H](C)C(=O)N[C@H](C(=O)N[C@@H](CC(=O)O)C(=O)N[C@@H](C)C(=O)N[C@@H](Cc1c[nH]c2ccccc12)C(=O)N[C@@H](CC(N)=O)C(=O)N[C@@H](Cc1cnc[nH]1)C(=O)N[C@@H](C)C(=O)N[C@@H](CC(=O)O)C(=O)N[C@@H](CCC(=O)O)C(=O)N[C@@H](CC(C)C)C(=O)N[C@H](C(=O)N[C@@H](C)C(=O)NCC(=O)N[C@H](C(=O)N[C@@H](CCCCN)C(=O)N[C@@H](CCC(N)=O)C(=O)NCC(=O)N[C@@H](Cc1c[nH]c2ccccc12)C(=O)N[C@@H](CCC(=O)O)C(=O)N[C@@H](CCCNC(=N)N)C(=O)N[C@@H](CO)C(=O)O)C(C)C)C(C)C)[C@H](C)O)[C@@H](C)CC)C(C)C)[C@@H](C)CC)C(C)C |  | 2 |  |  | 5 | Active | Active | inactive | Active | 91 | 7.5 (≈ 41.4 µg/mL) | Active | inactive | 1.2 (≈ 6.62 µg/mL) | Active | Active | Active | Active | Active
